# GalR3 antagonist – GalR3 antagonists in HEK293 cells, primary screen, cell-based, fluorescence readout; HEK293 GalR3-CNG cAMP membrane potential fluorescence; galR3 body fused to GalR1 C-terminus; inhibition, % at 3 µM; 360,000 compounds, 0.44% hits;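 active = inhibition above the screen-wide average plus 3 SD, cut at about 13% in these data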;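 note: forskolin and galanin both at EC90 stimulate the cells; cAMP rise reported by CNG channel membrane potential dye signal; 0% = forskolin plus galanin with DMSO and 100% = forskolin alone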
# Target sequence (O60755 1-299 limits assumed): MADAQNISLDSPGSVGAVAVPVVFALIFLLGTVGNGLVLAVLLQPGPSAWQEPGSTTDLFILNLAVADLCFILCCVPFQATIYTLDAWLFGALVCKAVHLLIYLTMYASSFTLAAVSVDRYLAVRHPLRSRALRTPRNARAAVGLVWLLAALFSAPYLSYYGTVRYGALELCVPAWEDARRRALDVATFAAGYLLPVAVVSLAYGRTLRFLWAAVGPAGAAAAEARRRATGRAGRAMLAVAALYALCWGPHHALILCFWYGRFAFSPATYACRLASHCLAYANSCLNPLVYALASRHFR
# OX1R antag-1 – antagonists of human orexin 1 receptor (OX1R). AID 485270, 2010. inhibition, % at 6.6 µM. 330,000 compounds, 1.8% hits. OX1R-expressing cells, FRET antagonist read-out; in the data active = inhibition mostly above about 38%, no sharp cut-off; inactive = mostly below about 40%;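 note: 0% = agonist challenge alone and 100% = reference antagonist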
# GPR7 antagonist – GPR7 receptor antagonists, primary screen, cell-based, fluorescence, single concentration; Neuropeptides B/W receptor type 1 (Homo sapiens), P48145; inhibition, % at 4.4 µM; 290,000 compounds, 1.1% hits; AID 1861, 2009; GPR7-expressing cells, fluorescence antagonist assay; in the data active = inhibition above about 16%, passing the limit was not always enough;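 note: cells stimulated with the agonist NPW; 0% = agonist with vehicle and 100% = vehicle without agonist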
# Target sequence (P48145 whole entry, looked up): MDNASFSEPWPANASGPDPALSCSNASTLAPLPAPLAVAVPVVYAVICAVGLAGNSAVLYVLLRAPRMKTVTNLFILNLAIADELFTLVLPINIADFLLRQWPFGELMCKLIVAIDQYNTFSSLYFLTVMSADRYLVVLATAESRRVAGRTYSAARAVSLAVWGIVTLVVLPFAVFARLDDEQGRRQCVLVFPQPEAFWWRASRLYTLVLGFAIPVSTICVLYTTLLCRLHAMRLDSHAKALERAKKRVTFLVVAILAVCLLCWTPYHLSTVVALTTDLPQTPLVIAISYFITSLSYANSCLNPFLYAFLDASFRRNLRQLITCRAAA
# CHO parental Ca – ATP-evoked calcium signal inhibitors, parental CHO, primary screen, counter-screen for OX1R antagonist project, cell-based, fluorescence, Fluo-8 calcium dye; parental CHO-K1, ATP-induced calcium, Fluo-8 fluorescence; 330,000 compounds, 0.63% hits; AID 463079, 2010; inhibition, % at 5.6 µM;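 active = inhibition above that plate's mean sample inhibition plus 3 SD, cut at about 26% in these data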;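 note: 0% = ATP-challenged DMSO wells and 100% = DMSO wells without ATP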
#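 Test system: untransfected parental CHO cell line; also added: ATP stimulus; dosing: 5.6 µM, single dose; signal: calcium-sensitive Fluo-8 fluorescence; measure: percent inhibition of ATP-evoked calcium rise, normalized to controls; benchmarks: low control ATP plus DMSO, high control DMSO only; replication: one well per compound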
# OX1R antag-2 – OX1R (HCRTR1) antagonists, primary screen, fluorescence, CHO/OX1R cells, Fluo-8 calcium, orexin A; Fluo-8 calcium fluorescence; inhibition, % at 5 µM; 330,000 compounds, 0.43% hits;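 active = inhibition above its plate's threshold, mean inhibition of all tested compounds on the plate plus 3 SD, cut at about 37% in these data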;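 note: 0% = orexin A challenge wells and 100% = SB-334867-A antagonist wells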
# GPR7 antag conf – GPR7 receptor antagonists, confirmation, cell-based, fluorescence, single concentration; GPR7-expressing cells, calcium fluorescence antagonist mode; 2,400 compounds, 52% hits; inhibition, % at 4.4 µM; shares compounds with GPR7 antagonist; AID 1952, 2009; in the data active = inhibition above about 24%;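 note: stimulated with the GPR7 agonist NPW; 0% = agonist plus vehicle and 100% = vehicle alone without agonist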
# MCHR1 antag – MCHR1 antagonists in cells, counter-screen for GPR7 antagonist project, cell-based, fluorescence, human. shares compounds with GPR7 antagonist. MCHR1-expressing cells, fluorescence antagonist assay. inhibition, % at 4.4 µM. 2,400 compounds, 62% hits. AID 2148, 2009; in the data active = inhibition above about 22%;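 note: 0% = vehicle with agonist and 100% = vehicle without agonist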
# * marks the source's active call; other numbers are inactive results; · = not tested or not shown. An excerpt weighted towards active compounds, which were near 3.1% of everything screened.
SMILES,GalR3 antagonist,OX1R antag-1,GPR7 antagonist,CHO parental Ca,OX1R antag-2,GPR7 antag conf,MCHR1 antag
CCN(CC)CCNc1nc2c(c(=O)[nH]c(=O)n2C)n1CCCc1ccccc1,-8,14,-18,9,-3,·,·
O=C(NCc1ccco1)/C(=C\c1ccc(F)cc1)NC(=O)c1ccco1,-3,11,29*,3,2,5,7
CCCCn1c(NC(=O)c2ccco2)c(S(=O)(=O)c2ccc(C)cc2)c2nc3ccccc3nc21,-4,·,-7,·,·,·,·
COc1ccc(N(CC(=O)N2CCc3ccccc3C2)S(C)(=O)=O)cc1,-3,1,5,-13,-14,·,·
Cc1cccc(-c2nc(=S)c3c(n2Cc2ccco2)CCCC3)c1,-7,12,28*,-16,-20,22,12
Cc1cc(NC(=O)CCC(=O)N(Cc2cccs2)C(C(=O)NC2CCCC2)c2cccnc2)no1 (stereo unspecified),-4,51,-14,-11,25,·,·
CC1(C)CC(CCN)(Cc2ccccc2Cl)CCO1 (stereo unspecified),-4,-3,-9,-18,-13,·,·
CC(=O)OCC1OC(c2ccccc2)C(OC(C)=O)C(OC(C)=O)C1OC(C)=O (stereo unspecified),-2,1,-16,-16,-6,·,·
Cc1ccc(CNC(=O)Nc2ccccc2)c(C)c1,-5,50,-8,8,-8,·,·
Cc1ccc2nc(N(CCN(C)C)C(=O)/C=C/c3cccs3)sc2c1,-6,9,2,-8,3,·,·
COc1ccc(Cl)cc1N(C(=O)c1ccco1)C(C(=O)NC1CCCC1)c1ccco1 (stereo unspecified),-4,33,29*,-16,-26,28*,22*
COC(C(=O)Nc1ccnn1C1CCN(Cc2nccs2)CC1)c1ccccc1 (stereo unspecified),-2,10,-3,-8,-15,·,·
CCN1CCN(C(c2ccccc2OC)c2nnnn2C2CCCCC2)CC1 (stereo unspecified),-4,16,30*,-25,-23,7,8
N#Cc1ccc(C(=O)NCC2CCN(C(=O)C(=O)c3cccs3)CC2)cc1,8,·,·,·,·,·,·
CCN(CC)c1ncnc2c1ncn2[C@H]1CN(Cc2ccccc2)C[C@@H](CO)O1,-5,·,·,·,·,·,·
COc1cccc(NC(=O)COC(=O)c2c3c(nc4ccccc24)CCC(C)C3)c1 (stereo unspecified),-5,36*,39*,-4,13,26*,63*
COCCCNC(=O)Cc1c(C)c2c(cc(C)c3c(C(C)(C)C)coc32)oc1=O,-5,2,6,-22,-28,·,·
Cc1ccc(-n2nnnc2SCC(=O)Nc2ccc3c(c2)OCCO3)cc1C,2,27,21*,-25,-22,9,5
Cc1cccc(C(=O)NNC(=O)c2csc(N3CCOCC3)n2)c1C,0,12,·,-4,-24,·,·
O=[N+]([O-])c1ccc(C2=NN(CCO)C(=Nc3ccc(OC(F)(F)F)cc3)SC2)cc1,-7,24,28*,2,-2,54*,37*
CCn1c(=O)c2ccccc2n2c(SCC(=O)NCc3cccs3)nnc12,-2,23,-8,0,-17,·,·
CC1CCN(C(=O)c2cc(S(=O)(=O)N3CCCCC3)c[nH]2)CC1,4,8,27*,-10,-12,6,5
COc1ccc2cc([C@H](C)C(=O)N(C)Cc3ccccc3N3CCCC3)ccc2c1,-9,9,28*,-24,-6,4,50*
COc1ccc(-n2nc(C(=O)NCC(=O)N(C)Cc3ccccc3)c3ccccc3c2=O)c(OC)c1,-4,1,-4,-16,-8,·,·
Cc1ccc(OCC(=O)NCCCNC(=O)c2cccnc2)cc1,-6,5,0,-2,7,·,·
SMILES,GalR3 antagonist,OX1R antag-1,GPR7 antagonist,CHO parental Ca,OX1R antag-2,GPR7 antag conf,MCHR1 antag
CC1CCCCC1NC(=O)COC(=O)c1ccc([N+](=O)[O-])o1 (stereo unspecified),-2,·,·,·,·,·,·
O=NN(CCc1ccncc1)c1ccc(OCc2ccccc2)cc1,3,53,25*,62*,38*,50*,43*
CN(C)CCCCOc1ccc(Br)cc1Cl,-5,29,29*,-6,-8,17,18
COc1ccc(CCC(=O)OCC(=O)c2c(N)n(CC(C)C)c(=O)n(C)c2=O)cc1,-3,41,28*,44*,24,44*,60*
COC(=O)C1=C(C)N(Cc2ccccc2C(F)(F)F)C(=NCc2cc(OC)c(OC)c(OC)c2)NC1c1cccc(F)c1 (stereo unspecified),-6,·,·,·,·,·,·
CC(C)CC1NC(=O)N(CC(=O)Nc2ccc3c(c2)CCC3)C1=O (stereo unspecified),-7,3,-8,-23,-11,·,·
O=[N+]([O-])c1ccc(C2CC(c3ccccc3)=Nc3ccccc3S2)cc1 (stereo unspecified),-6,8,18,-28,-12,-1,74*
COc1ccc(Cl)cc1NC(=O)CNc1ccccc1CN(C)C1CCCCC1,-3,12,27*,-18,-24,35*,47*
C#CCOCCOCCOCCNc1nc(N2CCN(C(=O)[C@H](Cc3ccc(O)cc3)n3cc([C@@H](N)CC(C)C)nn3)CC2)nc(N2CCN(C(=O)[C@H](Cc3ccc(O)cc3)n3cc([C@@H](N)CC(C)C)nn3)CC2)n1,·,18,31*,4,-8,-7,5
O=C(Nc1ccccc1N1CCN(c2ccccc2)CC1)c1ccccc1,-10,11,22*,-28,-35,22,45*
Cc1ccc(NC(=S)NC(=O)Cc2ccccc2)c(O)c1,-8,·,29*,·,·,42*,29*
CCOC(=O)N1CCN(S(=O)(=O)c2ccc(C(=O)N(CCCN(C)C)c3nc4ccc(CC)cc4s3)cc2)CC1,0,17,28*,-21,-29,39*,17
COc1ccc(C(=O)NCCc2ccccc2)cc1[N+](=O)[O-],-8,19,31*,-8,-17,-6,15
Cc1ccc2nc3c(cc(C(=O)NCc4ccco4)c(=N)n3Cc3ccco3)c(=O)n2c1,-1,71,-10,-11,-26,·,·
